Experimental data taken from ChEMBL document CHEMBL1152430, “Selective inhibition of nicotinamide adenine dinucleotide kinases by dinucleoside disulfide mimics of nicotinamide adenine dinucleotide analogues” (Bioorg Med Chem, 2009).
The source made the active and inactive calls. No cut-off for these calls is given here.

What was measured:
[1] = target: L-lactate dehydrogenase (Homo sapiens) (UniProt V9HWB9); experiment: Inhibition of human LDH at 100 uM
NAD kinase [2] = target: T1, NAD kinase (Homo sapiens, UniProt O95544); experiment: Inhibition of human NAD kinase by modified HPLC based assay
T1 sequence (O95544 whole entry): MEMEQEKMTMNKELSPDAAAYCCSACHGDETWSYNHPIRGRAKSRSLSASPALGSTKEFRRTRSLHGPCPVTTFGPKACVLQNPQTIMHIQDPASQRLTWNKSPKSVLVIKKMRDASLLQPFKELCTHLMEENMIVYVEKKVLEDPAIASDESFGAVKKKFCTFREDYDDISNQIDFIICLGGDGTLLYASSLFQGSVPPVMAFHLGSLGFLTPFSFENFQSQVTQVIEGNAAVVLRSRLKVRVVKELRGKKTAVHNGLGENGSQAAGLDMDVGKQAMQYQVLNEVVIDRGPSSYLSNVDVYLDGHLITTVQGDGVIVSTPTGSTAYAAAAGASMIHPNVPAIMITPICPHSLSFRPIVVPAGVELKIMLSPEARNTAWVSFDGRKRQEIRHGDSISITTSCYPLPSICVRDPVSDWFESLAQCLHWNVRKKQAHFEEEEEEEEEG

NAD kinase [3] = target: T2, NAD kinase (Mycobacterium tuberculosis, UniProt P9WHV7); experiment: Inhibition of Mycobacterium tuberculosis NAD kinase by modified HPLC based assay
T2 sequence (P9WHV7 whole entry): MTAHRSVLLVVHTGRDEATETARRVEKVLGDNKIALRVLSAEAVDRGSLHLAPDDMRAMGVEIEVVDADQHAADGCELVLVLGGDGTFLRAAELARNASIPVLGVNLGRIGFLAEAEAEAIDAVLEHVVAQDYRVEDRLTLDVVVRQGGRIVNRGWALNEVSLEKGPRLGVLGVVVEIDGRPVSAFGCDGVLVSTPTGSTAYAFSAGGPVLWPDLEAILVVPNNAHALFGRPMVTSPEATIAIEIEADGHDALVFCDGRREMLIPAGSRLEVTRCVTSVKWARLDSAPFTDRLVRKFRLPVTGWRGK
Method in brief: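 Purified-to-homogeneity M. tuberculosis NAD kinase incubated at 37 °C in 50 mM Tris/HCl pH 8.0, 20 mM MgCl₂ with ATP and NAD substrates, without or with varying inhibitor concentrations. Reaction stopped with HClO₄, neutralized with K₂CO₃, nucleotides resolved by reversed-phase C18 HPLC with potassium phosphate pH 6.0/methanol gradient.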

[4] = target: Inosine-5'-monophosphate dehydrogenase 2 (Homo sapiens) (UniProt P12268); experiment: Inhibition of human IMPDH2 at 100 uM
Chain of Inosine-5'-monophosphate dehydrogenase 2 (Homo sapiens) (P12268 2-514 limits assumed): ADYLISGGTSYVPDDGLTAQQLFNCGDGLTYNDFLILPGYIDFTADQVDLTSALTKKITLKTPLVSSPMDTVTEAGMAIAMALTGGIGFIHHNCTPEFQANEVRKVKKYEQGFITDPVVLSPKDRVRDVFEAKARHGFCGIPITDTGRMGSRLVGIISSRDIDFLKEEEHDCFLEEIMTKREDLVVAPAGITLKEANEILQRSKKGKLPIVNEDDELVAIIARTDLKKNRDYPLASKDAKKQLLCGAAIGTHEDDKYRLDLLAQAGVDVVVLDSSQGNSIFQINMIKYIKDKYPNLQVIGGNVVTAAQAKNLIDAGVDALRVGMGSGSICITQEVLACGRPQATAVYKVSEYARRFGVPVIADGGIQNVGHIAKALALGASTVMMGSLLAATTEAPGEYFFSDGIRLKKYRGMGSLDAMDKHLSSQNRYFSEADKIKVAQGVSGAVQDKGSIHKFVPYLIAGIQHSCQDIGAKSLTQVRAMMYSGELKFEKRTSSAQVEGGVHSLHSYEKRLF

[5] = target: Inosine-5'-monophosphate dehydrogenase 1 (Homo sapiens) (UniProt P20839); experiment: Inhibition of human IMPDH1 at 100 uM
Chain of Inosine-5'-monophosphate dehydrogenase 1 (Homo sapiens) (P20839 2-514 limits assumed): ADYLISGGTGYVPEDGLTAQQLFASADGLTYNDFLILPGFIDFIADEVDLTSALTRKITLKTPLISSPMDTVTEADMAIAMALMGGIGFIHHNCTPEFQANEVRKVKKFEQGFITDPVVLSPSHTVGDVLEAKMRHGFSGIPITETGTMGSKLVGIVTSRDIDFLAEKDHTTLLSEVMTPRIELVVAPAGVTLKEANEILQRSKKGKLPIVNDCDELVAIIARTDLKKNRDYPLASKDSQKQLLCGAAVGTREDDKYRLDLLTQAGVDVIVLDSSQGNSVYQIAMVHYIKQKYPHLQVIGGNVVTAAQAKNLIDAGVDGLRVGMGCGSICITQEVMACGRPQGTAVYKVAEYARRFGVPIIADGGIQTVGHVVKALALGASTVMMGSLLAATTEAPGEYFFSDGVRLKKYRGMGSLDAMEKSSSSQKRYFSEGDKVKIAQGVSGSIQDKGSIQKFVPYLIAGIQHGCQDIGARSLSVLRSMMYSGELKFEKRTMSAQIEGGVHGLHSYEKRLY

Homo sapiens = species: Homo sapiens; experiment: (§1) Inhibition of human IMPDH
[6] = target: L-lactate dehydrogenase (Homo sapiens) (UniProt V9HWB9); experiment: Inhibition of human LDH
[7] = Binding affinity to penicillopepsin
[8] = as §1
[9] = Inhibition of horse liver alcohol dehydrogenase; parameters: species or system Equus caballus
[10] = Inhibition of Listeria monocytogenes NADK1

Row | SMILES | inhibition [1] | IC50 (NAD kinase [2]; read-out: IC50) [µM] | IC50 (NAD kinase [3]; read-out: IC50) [µM] | inhibition [4] | inhibition [5] | further results
1 | Nc1ncnc2c1ncn2[C@@H]1O[C@H](CSSC[C@H]2O[C@@H](n3c(Br)nc4c(N)ncnc43)[C@H](O)[C@@H]2O)[C@@H](O)[C@H]1O | inactive | 6 | 14 | inactive | inactive | –
2 | NC(=O)c1csc([C@@H]2O[C@H](CSSC[C@H]3O[C@@H](n4cnc5c(N)ncnc54)[C@H](O)[C@@H]3O)[C@@H](O)[C@H]2O)n1 | inactive | 110 | 80 | inactive | inactive | inhibition (Homo sapiens): inactive; inhibition [6]: inactive
3 | Nc1ncnc2c1nc(Br)n2[C@@H]1O[C@H](CSSC[C@H]2O[C@@H](n3c(Br)nc4c(N)ncnc43)[C@H](O)[C@@H]2O)[C@@H](O)[C@H]1O | inactive | 6 | 19 | inactive | inactive | –
4 | Nc1ncnc2c1nc(-c1ccccc1)n2[C@@H]1O[C@H](CSSC[C@H]2O[C@@H](n3c(-c4ccccc4)nc4c(N)ncnc43)[C@H](O)[C@@H]2O)[C@@H](O)[C@H]1O | inactive | 45 | – | inactive | inactive | IC50 (NAD kinase [3]): Not Active
5 | COC(=O)[C@H](Cc1ccccc1)OP(=O)(O)[C@H](CC(C)C)NC(=O)[C@H](CC(N)=O)NC(=O)[C@@H](NC(=O)CC(C)C)C(C)C | – | – | – | – | – | Ki [7]: 0.042 µM
6 | C#Cc1nc(N)c2ncn([C@@H]3O[C@H](COP(=O)(O)OP(=O)(O)OC[C@H]4O[C@@H](c5nc(C(N)=O)cs5)[C@H](O)[C@@H]4O)[C@@H](O)[C@H]3O)c2n1 | – | – | – | – | – | Ki [8]: 0.01 µM
7 | CCc1nc(N)c2ncn([C@@H]3O[C@H](COP(=O)(O)OP(=O)(O)OC[C@H]4O[C@@H](c5nc(C(N)=O)cs5)[C@H](O)[C@@H]4O)[C@@H](O)[C@H]3O)c2n1 | – | – | – | – | – | Ki [8]: 0.001 µM
8 | NC(=O)c1csc([C@@H]2O[C@H](COP(=O)(O)OP(=O)(O)OC[C@H]3O[C@@H](n4cnc5c(N)ncnc54)[C@H](O)[C@@H]3O)[C@@H](O)[C@H]2O)n1 [TIAZOFURIN ADENINE DINUCLEOTIDE] | – | – | – | – | – | Ki [8]: 0.1 µM; Ki [9]: 0.001 µM
9 | Nc1ncnc2c1ncn2[C@@H]1O[C@H](CSSC[C@H]2O[C@@H](n3cnc4c(N)ncnc43)[C@H](O)[C@@H]2O)[C@@H](O)[C@H]1O | inactive | 87 | 45 | inactive | inactive | inhibition (Homo sapiens): inactive; inhibition [6]: inactive; Ki [10]: 20 µM
10 | C[C@@]1(O)[C@H](O)[C@@H](CSSC[C@H]2O[C@@H](n3cnc4c(N)ncnc43)[C@](C)(O)[C@@H]2O)O[C@H]1n1cnc2c(N)ncnc21 | inactive | 280 | 500 | inactive | inactive | –
11 | NC(=O)c1csc([C@@H]2O[C@H](COP(=O)(O)OP(=O)(O)OC[C@H]3O[C@@H](n4cnc5c(N)nc(I)nc54)[C@H](O)[C@@H]3O)[C@@H](O)[C@H]2O)n1 | – | – | – | – | – | Ki [8]: 0.02 µM
12 | NC(=O)c1cccc([C@@H]2O[C@H](COP(=O)(O)OP(=O)(O)OC[C@H]3O[C@@H](n4cnc5c(N)ncnc54)[C@H](O)[C@@H]3O)[C@@H](O)[C@H]2O)c1 [BENZAMIDEADENINEDINUCLEOSIDE] | – | – | 200 | – | – | –
13 | C[C@@]1(O)[C@@H](CSSC[C@H]2O[C@@H](n3cnc4c(N)ncnc43)[C@H](O)[C@]2(C)O)O[C@@H](n2cnc3c(N)ncnc32)[C@@H]1O | inactive | – | – | inactive | inactive | IC50 (NAD kinase [2]): Not Active; IC50 (NAD kinase [3]): Not Active
14 | NC(=O)c1csc([C@@H]2O[C@H](CSSC[C@H]3O[C@@H](c4nc(C(N)=O)cs4)[C@H](O)[C@@H]3O)[C@@H](O)[C@H]2O)n1 | inactive | – | – | inactive | inactive | inhibition (Homo sapiens): inactive; IC50 (NAD kinase [2]): Not Active; inhibition [6]: inactive; IC50 (NAD kinase [3]): Not Active
15 | COC(=O)[C@@H]1Cc2cccc(c2)CNC(=O)C[C@H](NC(=O)[C@@H](NC(=O)CC(C)C)C(C)C)C(=O)N[C@@H](CC(C)C)P(=O)(O)O1 | – | – | – | – | – | Ki [7]: 0.0001 µM
